Assay outcomes (PubChem)
TRPC4 act – activators of mouse TRPC4 channel | HEK293 TRPC4beta/mu-opioid, Fluo4 calcium fluorescence; hits give high values | B-score at 10 µM | 310,000 tested, 0.49% active;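 active means B-score above 5 SD of library B-scores, and initial fluorescence ratio not above library mean plus 5 SD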;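 further: positive B-score marks a calcium rise read as TRPC4 activation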
Target sequence (Q9QUQ5 whole entry, looked up): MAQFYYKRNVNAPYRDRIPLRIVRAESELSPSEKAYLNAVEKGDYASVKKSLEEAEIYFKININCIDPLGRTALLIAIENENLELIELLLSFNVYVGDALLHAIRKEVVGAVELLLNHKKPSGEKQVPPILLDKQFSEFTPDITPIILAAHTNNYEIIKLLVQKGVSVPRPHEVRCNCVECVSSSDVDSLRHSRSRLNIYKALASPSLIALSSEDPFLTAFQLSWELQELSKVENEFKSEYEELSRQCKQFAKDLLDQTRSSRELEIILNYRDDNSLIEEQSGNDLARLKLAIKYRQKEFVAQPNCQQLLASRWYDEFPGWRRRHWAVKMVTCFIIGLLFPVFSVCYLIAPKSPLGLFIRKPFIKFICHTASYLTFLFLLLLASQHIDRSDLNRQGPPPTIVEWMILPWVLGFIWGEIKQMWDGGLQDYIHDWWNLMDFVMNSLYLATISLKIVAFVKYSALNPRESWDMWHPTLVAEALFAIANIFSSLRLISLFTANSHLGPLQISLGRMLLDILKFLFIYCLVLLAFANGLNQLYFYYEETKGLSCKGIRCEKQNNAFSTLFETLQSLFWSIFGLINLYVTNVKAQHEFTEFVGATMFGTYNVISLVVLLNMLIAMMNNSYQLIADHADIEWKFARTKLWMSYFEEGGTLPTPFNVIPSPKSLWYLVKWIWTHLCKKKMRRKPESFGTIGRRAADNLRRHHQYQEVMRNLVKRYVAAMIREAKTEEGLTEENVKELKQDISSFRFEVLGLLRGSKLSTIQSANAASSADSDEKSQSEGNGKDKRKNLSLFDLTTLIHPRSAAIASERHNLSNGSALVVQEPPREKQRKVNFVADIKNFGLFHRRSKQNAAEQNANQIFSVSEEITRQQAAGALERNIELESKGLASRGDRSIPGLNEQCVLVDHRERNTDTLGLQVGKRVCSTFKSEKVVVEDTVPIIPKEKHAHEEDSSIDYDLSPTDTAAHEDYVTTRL
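Material: HEK293 stable line with TRPC4beta plus mu-opioid receptor; technique: Fluo4 calcium-sensitive dye fluorescence, kinetic, 1 Hz baseline; timing: Fluo4 dye loading 45 min at room temperature, 110 s recording; controls: assay buffer as low control, maximal DAMGO as high control; read-out: integrated baseline-normalised fluorescence ratio, converted to per-well B score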
TRPC6 inh – blocks the mouse TRPC6 cation channel | B-score at 10 µM | 310,000 tested, 1.1% active | HEK293-TRPC6, membrane potential dye, ACh-evoked depolarization; hits give low values | AID 2553 | Q61143;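 active means B-score under library mean minus 3 SD, initial fluorescence not abnormally high, positive integrated signal ratio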;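 further: B-score derived from integrated fluorescence ratio over the kinetic read; more negative B-score means stronger inhibition of depolarization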
TRPC6 act – activators of mouse TRPC6 channel | HEK293-TRPC6 membrane potential dye fluorescence; hits give high values | B-score at 10 µM | 310,000 tested, 0.13% active | AID 2550;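 active means B-score of the integrated fluorescence ratio above library mean plus 3 SD, and starting fluorescence ratio within library mean plus 5 SD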;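 further: higher score means more depolarization so channel activation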
TRPC4 block – TRPC4 (mouse) channel inhibition; Q9QUQ5; HEK293 TRPC4beta/mu-opioid, DAMGO-evoked Fluo4 calcium flux; hits give low values; B-score at 10 µM; 300,000 tested, 0.39% active;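 active means B-score over 3 SD under the library average, no early fluorescence shift, positive overall ratio signal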
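material = TRPC4beta/mu-opioid receptor HEK293 cell line | probe or stimulus = sequential submaximal and maximal DAMGO stimulation | compound dosing = one concentration per compound | measured by = Fluo4 Ca2+ flux fluorescence | evaluation = integrated fluorescence ratio relative to baseline, converted to per-well B score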
TRPC4 PAM – TRPC4 (mouse) allosteric potentiation; Q9QUQ5; HEK293 TRPC4beta/mu-opioid, DAMGO EC20, Fluo-4 Ca2+ flux; hits give high values; B-score at 10 µM; 310,000 tested, 0.42% active;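 active means B-score of calcium response area above 5 SD of library B-scores, with initial fluorescence ratio within 5 SD of library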;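 further: B-score of integrated fluorescence ratio over time as area under calcium response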
TRPC4 spec 2 – mouse TRPC4 off-target activity of TRPC6 inhibitors, second screen | inhibition, % at 10 µM | HEK293 TRPC4/MOR, membrane potential dye fluorescence; channel activated by saturating DAMGO dose | 920 tested, 42% active | shares compounds with TRPC6 inh;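 active means compounds whose fluorescence signal differed from control wells by over 3 SD, either direction, in both duplicate plates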
TRPC4 spec – selectivity of TRPC6 inhibitors: effect on mouse TRPC4; shares compounds with TRPC6 inh; HEK293 TRPC4/mu-opioid, membrane potential fluorescence; activity change, negative = inhibition, % at 10 µM; 920 tested, 61% active; AID 2777;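 active means rise or fall in signal beyond 3 SD of buffer-only wells in both replicate plates, either sign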;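 further: integrated kinetic ratio of fluorescence range over baseline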
HEK293 MPD ctr 2-1 – parental HEK293 nonspecific activity of TRPC6 inhibitors, second screen; 920 tested, 31% active; signal change vs control, % at 10 µM; parental HEK293 membrane potential dye fluorescence; maximal acetylcholine challenge after compound addition; AID 2779; shares compounds with TRPC6 inh;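 active means membrane potential signal moving either way by over 3 SD of the maximum-effect control, in both duplicate plates, meaning non-specific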
HEK293 MPD ctr-1 – counter-screen for TRPC6 inhibitors: effect in parental HEK293 cells; 920 tested, 60% active; shares compounds with TRPC6 inh; AID 2780; membrane potential signal change, % at 10 µM; parental HEK293 membrane potential dye fluorescence;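 active means membrane potential signal shifting up or down by more than 3 SD of buffer-only wells, on both duplicate plates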
HEK293 MPD ctr-2 – parental HEK293 nonspecific activity of TRPC6 modulators | AID 488924 | membrane potential dye fluorescence | 2,400 tested, 51% active | shares compounds with TRPC6 inh | membrane potential signal change, % at 10 µM;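 active means membrane potential signal moves up or down beyond 5 SD from buffer-only wells, on both duplicate plates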
HEK293 MPD ctr 2-2 – parental HEK293 nonspecific activity of TRPC6 modulators, second screen | shares compounds with TRPC6 inh | membrane potential dye fluorescence; after compound, maximal acetylcholine stimulation | inhibition, % at 10 µM | 2,400 tested, 14% active;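 active means membrane potential signal drops by more than 5 SD from the mean control signal, in both duplicate plates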;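 further: plate controls were acetylcholine ECmax control wells for no effect and buffer only wells for full effect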
TRPC4/MOR mod – tests whether TRPC6 modulators also affect mouse TRPC4 | HEK293 TRPC4/mu-opioid, membrane potential fluorescence | shares compounds with TRPC6 inh | percent change from control (negative = decrease, positive = increase), % at 10 µM | 2,400 tested, 69% active;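 active means membrane potential signal moved up or down beyond 5 SD of buffer control wells, in both duplicate plates, actives on both sides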;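 further: plate controls were assay buffer wells for no effect and DAMGO maximal-effect wells for full effect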
TRPC4/MOR inh 2 – second selectivity test of TRPC6 modulators against mouse TRPC4; shares compounds with TRPC6 inh; HEK293 TRPC4/mu-opioid, membrane potential dye fluorescence; stimulated with maximal-effect DAMGO; inhibition, % at 10 µM; 2,400 tested, 55% active;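 active means drop in membrane potential signal beyond 5 SD of the control wells in both duplicate plates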;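 further: TRPC4 counter screen for TRPC6 hits run under conditions tuned for TRPC6 not TRPC4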
TRPC6 block conf – confirmation of mouse TRPC6 inhibitors; 3,300 tested, 43% active; HEK293-TRPC6, membrane potential dye, ACh-evoked depolarization; inhibition, % at 10 µM; shares compounds with TRPC6 inh;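 active means fluorescence ratio falls more than 5 SD below the full-stimulation control mean, in both duplicate runs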;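 further: integrated fluorescence ratio of peak minus minimum over baseline after agonist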
TRPC6 act confirm – confirmation of mouse TRPC6 activators. AID 488961. activation, % at 10 µM. 2,800 tested, 11% active. shares compounds with TRPC6 inh. HEK293-TRPC6 membrane potential dye fluorescence, FDSS;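 active means ratio signal rise beyond 5 SD above unstimulated control wells' mean, seen in both duplicate runs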;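 further: plate controls were buffer EC0 wells for no effect and acetylcholine ECmax response for full effect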
An asterisk follows results filed as active; i = inactive; · = no result given; + = active, no number. This is a sample that favours compounds with a hit; in the whole collection about 2.3% have one here.

SMILES	TRPC4 act	TRPC6 inh	TRPC6 act	TRPC4 block	TRPC4 PAM	HEK293 MPD ctr-2	HEK293 MPD ctr 2-2	TRPC4/MOR mod	TRPC4/MOR inh 2	TRPC6 block conf	TRPC6 act confirm	others
Clc1ccc2[nH]c3c(c2c1)CCNC3	i	-5.3*	i	i	i	i	i	i	35.0%*	i	i
c1ccc2c(c1)CSc1ccccc1C2C1=NCCN1 (stereo not given)	i	i	i	i	i	·	·	·	·	·	·
CC12CCC3C(CC=C4CC(O)CCC43C)C1C/C(=C\c1ccccc1F)C2=O (stereo not given)	i	i	i	i	i	·	·	·	·	·	·
Cc1[nH]c2ccccc2c1CCN	i	i	i	i	i	·	·	·	·	·	·
O=C(C(=O)N1CCOCC1)c1cn(Cc2ccc(F)cc2)c2ccccc12	i	i	i	i	i	·	·	·	·	·	·
N#Cc1c(N2CCNCC2)nc(-c2ccco2)c2c1CCCC2	i	-7.84*	i	i	i	·	·	·	·	58.3%*	i	TRPC4 spec 2=28.5%*;TRPC4 spec=-13.5%*;HEK293 MPD ctr 2-1=i;HEK293 MPD ctr-1=-228.0%*
CN(C)CCNC(=O)c1cccn(Cc2cc(C(F)(F)F)cc(C(F)(F)F)c2)c1=O	i	i	i	i	i	·	·	·	·	·	·
COc1cccc(O)c1CN1CCCC(C(=O)c2ccccc2SC)C1 (stereo not given)	i	-5.61*	i	i	i	192.5%*	i	26.0%*	54.5%*	i	·
COc1ccc(C2=NS(=O)(=O)N(C)C(C(=O)N3CCC4(CC3)OCCO4)=C2)cc1OC	i	i	i	i	i	·	·	·	·	·	·
O=[N+]([O-])c1ccccc1-c1cc(-c2ccccc2)cc(-c2ccccc2)[n+]1Cc1ccccc1Cl	i	-5.67*	i	i	i	i	i	-8.5%*	i	i	i
CSc1ncc(CN2CCCC(C(=O)c3ccccc3SC)C2)cn1 (stereo not given)	i	i	i	i	i	·	·	·	·	·	·
O=C1CN(O)C(c2ccccc2)=c2cc(Cl)ccc2=N1	i	i	i	i	i	·	·	·	·	·	·
CC(C)n1c(=O)c(C=Nc2ccc(F)cc2)c(O)n(Cc2ccco2)c1=O	i	i	i	i	i	·	·	·	·	·	·
COc1ccc(C(=O)C2CCCN(C3CSCCSC3)C2)cc1OC (stereo not given)	167*	-7.66*	i	i	i	i	83.0%*	59.0%*	35.5%*	72.5%*	i
Cc1ccccc1-[n+]1c(-c2ccccc2)cc(-c2ccccc2)cc1-c1ccccc1	i	-10*	i	i	i	·	·	·	·	99.6%*	i	TRPC4 spec 2=60.5%*;TRPC4 spec=20.1%*;HEK293 MPD ctr 2-1=i;HEK293 MPD ctr-1=7.1%*
CC1CN=C(NCCc2ccccc2)S1 (stereo not given)	i	i	i	i	i	·	·	·	·	·	·
CCCN1CCc2cccc3c2[C@H]1Cc1ccc(O)c(O)c1-3	i	-5.57*	i	i	i	i	i	i	37.0%*	i	i
C[C@H]1OC[C@@H](C[N+](C)(C)C)O1	88*	-6.71*	i	i	i	·	·	·	·	70.1%*	·	TRPC4 spec 2=i;TRPC4 spec=34.0%*;HEK293 MPD ctr 2-1=i;HEK293 MPD ctr-1=4.8%*
O=C(c1ccc(Cl)cc1)C1CCCN(C2CCSCC2)C1 (stereo not given)	i	-7*	i	-5*	i	129.5%*	i	28.0%*	49.5%*	44.5%*	·
OC(Cc1ccccc1)(c1ccccc1)C1CN2CCC1CC2 (stereo not given)	i	-5.42*	i	i	i	152.5%*	i	33.0%*	i	52.0%*	·
O=[N+]([O-])c1ccc(-[n+]2c(-c3ccccc3)cc(-c3ccccc3)cc2-c2ccccc2)cc1	i	i	i	i	i	·	·	·	·	·	·
CCOC(=O)C1CCN(Cc2ccc(Cl)nc2)CC1	i	i	i	i	i	·	·	·	·	·	·
COc1ccc(CCNCc2c(OC)ccc3ccccc23)cc1	i	-7.05*	i	i	i	·	·	·	·	65.3%*	·	TRPC4 spec 2=69.0%*;TRPC4 spec=46.7%*;HEK293 MPD ctr 2-1=i;HEK293 MPD ctr-1=23.9%*
CN1CCN(c2nc(N(C)C)oc(=O)c2C#N)CC1	i	i	i	i	i	·	·	·	·	·	·
O=C1NS(=O)c2cc([N+](=O)[O-])cc([N+](=O)[O-])c21 (stereo not given)	i	i	i	i	i	·	·	·	·	·	·
SMILES	TRPC4 act	TRPC6 inh	TRPC6 act	TRPC4 block	TRPC4 PAM	HEK293 MPD ctr-2	HEK293 MPD ctr 2-2	TRPC4/MOR mod	TRPC4/MOR inh 2	TRPC6 block conf	TRPC6 act confirm	others
O=C(O)C1C2CCC(O2)C1C(=O)Nc1cccc(Br)c1 (stereo not given)	i	i	i	i	i	·	·	·	·	·	·
CNC(=O)N(C)c1ccc(C(O)(C(=O)OC)C(F)(F)F)cc1 (stereo not given)	i	i	i	i	i	·	·	·	·	·	·
O=C(Nc1cccc(C(F)(F)F)c1)OC1CN2CCC1CC2 (stereo not given)	i	-6.51*	i	i	i	i	i	i	i	54.5%*	i
N#CC1=C(N)Oc2cc(O)ccc2C1c1ccc2c(c1)OCO2 (stereo not given)	i	i	i	i	i	·	·	·	·	·	·
CC[n+]1c(SC)ccc2cc(OC)ccc21	i	-5.21*	i	i	i	-206.5%*	85.0%*	-30.0%*	53.5%*	58.0%*	i
Cc1ccccc1CCNCc1cc2cccc(C)c2[nH]c1=O	i	-11.5*	i	i	i	·	·	·	·	93.8%*	i	TRPC4 spec 2=15.5%*;TRPC4 spec=i;HEK293 MPD ctr 2-1=i;HEK293 MPD ctr-1=0.1%*
CC(=O)N(C)CC#CCN1CCCC(CO)C1 (stereo not given)	i	i	i	i	i	·	·	·	·	·	·
